IC50 data for 13 compounds are collected here from ChEMBL document CHEMBL1145820, “Design, synthesis, and evaluation of novel boronic-chalcone derivatives as antitumor agents” (J Med Chem, 2003).

Type in all cases: functional, cell-based
The test system of one test is MDA-MB-435. Put plainly: Inhibitory activity against MDA-MB-435 human breast cell line. The gist of the method: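 Cells kept in IMEM with 5% FBS and 2 mM glutamine at 37 °C, 5% CO2. After 24 h attachment, cells were exposed in quadruplicate wells to 0.5-100 µM compound (10 mM DMSO stocks) for 96 h. Read-out was MTT (1 mg/mL, 4 h), with formazan dissolved in DMSO:ethanol and absorbance at 540 nm. IC50 came from log plots of percent of control vs concentration; assayed twice.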

Another test relates to MCF7. Briefly: Inhibitory activity against Wt-MCF7 human breast cell line. The gist of the method:
(§1)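 Cells kept in DMEM with 5% FBS, 2 mM glutamine and penicillin/streptomycin at 37 °C, 5% CO2. Cells plated and attached for 24 h, then exposed to 0.5-100 µM compound (10 mM DMSO stocks) for 96 h in quadruplicate wells. MTT (1 mg/mL, serum-free medium) was added for 4 h, formazan dissolved in DMSO:ethanol 1:1, and A540 read. IC50 taken from log plots of percent of control; two runs.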

Another test deals with MCF-10A. Briefly: Inhibitory activity against MCF-10A human breast cell line.
The next test concerns MDA-MB-231. Briefly: Inhibitory activity against MDA-MB-231 human breast cell line. The gist of the method:
as §1

A further test relates to MCF-12A. Put plainly: Inhibitory activity against MCF-12A human breast cell line.

SMILES strings stand for the structures.

As for `O=C(/C=C/c1ccc(I)cc1)c1ccc(O)cc1`, the IC50 – broadly, the concentration that gives 50% inhibition – in the test on MDA-MB-435 stood at 4.5 µM; in the test with MCF7, 7 µM; with MCF-10A it was 15 µM; in the test with MDA-MB-231 it was 8 µM; in the test on MCF-12A, 30 µM.
For `O=C(O)COc1ccc(C(=O)/C=C/c2ccc(Cl)c(Cl)c2)cc1`, in that order: 9 µM, 13 µM, 13 µM, 9 µM and 15 µM.
For `O=C(O)COc1ccc(C(=O)/C=C/c2ccc(I)cc2)cc1`, in that order: 18 µM, 9 µM, 44 µM, 44 µM and 38 µM.
On the same counts, the results for `O=C(O)COc1ccc(/C=C/C(=O)c2ccc(Cl)c(Cl)c2)cc1` are 13 µM, 15 µM, 12 µM, 18 µM and 28 µM.
Turning to `O=C(/C=C/c1ccc(F)c(F)c1)c1ccc(B(O)O)cc1`, the IC50 with MDA-MB-435 was determined as 8.8 µM; in the test with MCF7 it was 7.8 µM; in the test with MCF-10A, 18 µM; in the test with MDA-MB-231, 8.8 µM; in the test with MCF-12A, 39 µM.
`O=C(/C=C/c1ccc(I)cc1)c1ccc(B(O)O)cc1`: the concentration for half-maximal inhibition (IC50) in the test on MDA-MB-435 amounted to 10 µM; with MCF7, 7 µM; in the test on MCF-10A, 75 µM; with MDA-MB-231, 8.8 µM; with MCF-12A, 63 µM.
`O=C(/C=C/c1ccc(F)c(Cl)c1)c1ccc(B(O)O)cc1`: the IC50 with MDA-MB-435 stood at 16 µM; in the test on MCF7, 6 µM; with MCF-10A, 25 µM; with MDA-MB-231, 8.5 µM; with MCF-12A, 22 µM.
For `O=C(/C=C/c1ccc(B(O)O)cc1)c1ccc[nH]1`, in that order: 15 µM, 19 µM, 38 µM, 23 µM and 60 µM.
For `O=C(/C=C/c1ccc(B(O)O)cc1)c1ccc(Cl)c(Cl)c1`, in that order: 4 µM, 5.5 µM, 18 µM, 8 µM and 15 µM.
Consider `O=C(/C=C/c1ccc(Cl)c(Cl)c1)c1ccc(B(O)O)cc1`, for which the 50% inhibitory concentration (IC50) in the test with MDA-MB-435 is 3.5 µM; in the test on MCF7 it was 5 µM; with MCF-10A, 18 µM; with MDA-MB-231, 9.5 µM; in the test with MCF-12A it was 11 µM.
For `O=C(/C=C/c1ccc(F)c(Br)c1)c1ccc(B(O)O)cc1`, in that order: 8.8 µM, 8.5 µM, 17 µM, 9.5 µM and 38 µM.
For `O=C(/C=C/c1ccccc1)c1ccc[nH]1`, in that order: 15 µM, 9 µM, 63 µM, 15 µM and 38 µM.
For `O=C(/C=C/c1ccc(I)cc1)c1ccc(OCB(O)O)cc1`, in that order: 18 µM, 9.5 µM, 38 µM, 11 µM and 100 µM.
